Assay results of several laboratories.
Each line is one published result; the experiments were not run side by side.
JAK1 JH2: Tyrosine-protein kinase JAK1, JH2 (JAK1, Homo sapiens, UniProt P23458)
JAK1 JH1: Tyrosine-protein kinase JAK1, JH1 (JAK1, Homo sapiens, UniProt P23458)
JAK1: Tyrosine-protein kinase JAK1 (JAK1, Homo sapiens, UniProt P23458)

Structure (SMILES)	target	observed	technique	tested at	remaining binding
COc1ccc2c(c1)O[C@@H](c1ccc(OC)c(OC)c1)C[C@H]2NC(=O)C1(c2ccc3c(c2)OC(F)(F)O3)CC1	JAK1 JH2	cell-free assay	competition with immobilised ligand	1 µM	90%
O=C(c1ccc(Nc2ncc(Cl)c(-c3ccc(Cl)s3)n2)cc1)N1CCC(N2CCCC2)CC1	JAK1 JH1	binding	competition with immobilised ligand	1 µM	8.6%
Cc1cnn2ncc(-c3ccnc(N(C)C)n3)c2c1	JAK1	binding	–	1 µM	51%
CO[C@H]1CC[C@H](CNc2ccc(S(=O)(=O)NC(=O)c3ccc(N4CCN(CC5=C(c6ccc(Cl)cc6)CC(C)(C)CC5)CC4)cc3Oc3cnc4[nH]ccc4c3)cc2[N+](=O)[O-])CC1	JAK1 JH2	cell-free assay	competition with immobilised ligand	1 µM	100%
O=C(NCCCN1CCOCC1)c1ccc(Nc2ncc(Cl)c(-c3ccc(Cl)s3)n2)cc1	JAK1 JH2	binding	competition with immobilised ligand	1 µM	46%
c1cncc(-c2cccc(Nc3nccc(NC4CCCCC4)n3)c2)c1	JAK1 JH1	binding	competition with immobilised ligand	10 µM	14%
CN(C)c1nccc(-c2cnn3ncccc23)n1	JAK1	binding	–	1 µM	53%
O=C(NCC1CCOCC1)c1n[nH]cc1NC(=O)c1c(F)cccc1F	JAK1 JH1	binding	competition with immobilised ligand	1 µM	100%
CN(C)CC#Cc1ccc(OCCCc2sc(N3CCc4cccc(C(=O)Nc5nc6ccccc6s5)c4C3)nc2C(=O)O)c(F)c1	JAK1 JH2	cell-free assay	competition with immobilised ligand	1 µM	100%
N[C@@H]1CCN(c2nccc(-c3cnn4ncccc34)n2)C1	JAK1 JH1	cell-free assay	competition with immobilised ligand	1 µM	100%
O=C(NCCCN1CCOCC1)c1ccc(Nc2nccc(-c3cc4ccccc4s3)n2)cc1	JAK1 JH1	binding	competition with immobilised ligand	1 µM	39%
CN(C)c1nccc(-c2cnc3ncccn23)n1	JAK1 JH1	cell-free assay	competition with immobilised ligand	1 µM	94%
COc1ncc2cc3ccccc3nc2c1C#N	JAK1 JH1	cell-free assay	competition with immobilised ligand	5 µM	93%
c1cnn2ncc(-c3ccnc(N4CCC45COC5)n3)c2c1	JAK1	binding	–	1 µM	67%
CC1=C(C#N)C(c2ccc3c(c2)c(NC(=O)c2ccccc2C)nn3C)C(C#N)=C(C)N1	JAK1 JH1	cell-free assay	competition with immobilised ligand	1 µM	100%
F[C@@H]1CCN(c2nccc(-c3cnn4ncccc34)n2)C1	JAK1	binding	–	1 µM	100%
C[C@@H]1CN(c2cc(-c3n[nH]c4ccc(OC5(C)CC5)cc34)ncn2)C[C@H](C)O1	JAK1 JH2	cell-free assay	competition with immobilised ligand	0.1 µM	79%
COc1cnc(Nc2cccc(S(N)(=O)=O)c2)nc1N1CCN(c2ccccc2)CC1	JAK1 JH2	binding	competition with immobilised ligand	1 µM	28%
CC(=O)C1=C(C)N(c2cccc(C(F)(F)F)c2)C(=O)N[C@@H]1c1ccc(C#N)nc1	JAK1 JH1	cell-free assay	competition with immobilised ligand	1 µM	85.9%
COc1cnc(Nc2cccc(S(N)(=O)=O)c2)nc1N1CCN(c2ccccc2)C(=O)C1	JAK1 JH1	binding	competition with immobilised ligand	1 µM	85%
